Rows were chosen to be rich in hits. Some 5% of all compounds tested hit in one or more screens of this group.
XBP1 UPR activ: activators of adaptive arm of unfolded protein response (XBP1) | CHO-XBP1 luciferase reporter, IRE1-XBP1 UPR activation, luminescence; percent of tunicamycin response, DMSO as zero | activation, % at 20 µM | 330,000 tested, 0.33% active | AID 463104;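 active means versus positive control, 20 µM dose yields 30% or more activation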;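 further: 100% = tunicamycin at 10 µg/mL and 0% = DMSO only wells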
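Signal: luciferase luminescence; Assay system: CHO-XBP1 luciferase reporter cells; Amount: one thousand reporter cells per well; Dosing: 20 µM single concentration, DMSO 1%; Benchmarks: high control tunicamycin 10 µg/mL final, low control DMSO vehicle only; Schedule: 6 h compound exposure at 37 °C, 5% CO2; Evaluation: percent activation relative to tunicamycin reference.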
T cruzi inh: blocks replication of Trypanosoma cruzi. T. cruzi beta-gal in NIH3T3, luminescence, 90 h. inhibition, % (concentration not given with the values). 300,000 tested, 1.4% active;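 active means mean inhibition across valid replicates above about 55%, limit read from the data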;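 further: signal also drops with host cell toxicity which is not excluded here; 0% = plate median of DMSO wells and 100% = zero luminescence signal; higher percent means less beta-gal luminescence so fewer parasites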
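assay system = mouse NIH/3T3 fibroblasts infected with β-gal-expressing T. cruzi Tulahuen C4 | input = 5,000 NIH/3T3 host cells per well | buffer or medium = DMEM plus 2% FBS | timing = 3 h host attachment, then at least 90 h co-culture | measured by = GalScreen luminescence, 60 min | evaluation = luminescence reflecting intracellular parasite burden, expressed as percent inhibition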
CSC inhib: cancer stem cell inhibition; cancer stem cell-like cells viability, luminescence; 300,000 tested, 1.1% active; AID 2717; inhibition, % at 7.5 µM; in the data active means inhibition above about 75%; tested in HMLE shEcad cells
Mdm2-MdmX inh: inhibitors of human Mdm2/MdmX interaction; SaOS-2 split-luciferase Mdm2/MdmX complementation, luminescence; O15151+Q00987; AID 485346; inhibition, % at 8 µM; 330,000 tested, 3% active;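 active means inhibition of at least 50% at 8 µM in the primary screen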
Target sequence (O15151 whole entry, looked up): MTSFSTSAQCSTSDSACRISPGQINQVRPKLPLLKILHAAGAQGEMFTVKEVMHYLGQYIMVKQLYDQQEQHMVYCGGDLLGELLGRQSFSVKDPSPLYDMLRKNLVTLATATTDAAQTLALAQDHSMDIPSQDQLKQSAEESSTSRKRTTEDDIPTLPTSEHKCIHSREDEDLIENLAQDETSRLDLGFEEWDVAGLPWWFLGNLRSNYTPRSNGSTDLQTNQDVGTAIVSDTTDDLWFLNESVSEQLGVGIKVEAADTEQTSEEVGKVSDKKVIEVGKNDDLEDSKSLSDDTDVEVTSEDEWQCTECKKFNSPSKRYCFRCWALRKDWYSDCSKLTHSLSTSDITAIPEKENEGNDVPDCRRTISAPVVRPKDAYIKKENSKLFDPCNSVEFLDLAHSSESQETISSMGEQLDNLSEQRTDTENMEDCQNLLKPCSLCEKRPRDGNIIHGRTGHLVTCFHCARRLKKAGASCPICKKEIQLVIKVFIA
Target sequence (Q00987 whole entry, looked up): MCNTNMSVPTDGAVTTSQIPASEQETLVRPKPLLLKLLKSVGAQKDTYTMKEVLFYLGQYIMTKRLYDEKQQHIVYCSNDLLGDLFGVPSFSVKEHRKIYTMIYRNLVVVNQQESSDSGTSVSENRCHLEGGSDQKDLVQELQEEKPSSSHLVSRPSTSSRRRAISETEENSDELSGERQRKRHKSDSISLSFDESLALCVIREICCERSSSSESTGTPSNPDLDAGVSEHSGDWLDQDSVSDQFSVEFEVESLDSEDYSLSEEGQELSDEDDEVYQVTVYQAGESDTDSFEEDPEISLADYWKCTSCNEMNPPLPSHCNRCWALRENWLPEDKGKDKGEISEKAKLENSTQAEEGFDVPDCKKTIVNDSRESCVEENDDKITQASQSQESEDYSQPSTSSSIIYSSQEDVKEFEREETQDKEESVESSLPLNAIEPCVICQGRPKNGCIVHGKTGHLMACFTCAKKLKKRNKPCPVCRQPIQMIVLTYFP
Beta apoptosis: beta cell apoptosis inhibition; INS-1E cytokine-induced death, ATP luminescence, 48 h; percent of positive-control rescue, neutral wells zero; 300,000 tested, 0.8% active; protection from apoptosis, % (concentration not given with the values);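 active means Every replicate reaches about 75%, or at least half do and their mean reaches it too, limit read from the data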;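 further: 0% = cytokine-treated negative control wells and 100% = positive control rescue; higher means more ATP so stronger rescue from cytokine killing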
CHOP UPR activ: activators of apoptotic arm of unfolded protein response (CHOP); AID 449763; 330,000 tested, 0.34% active; CHO-CHOP luciferase reporter, UPR activation, luminescence; percent of tunicamycin response over DMSO baseline; activation, % at 10 µM;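 active means at 10 µM dose, activation of 40% or more, normalized to positive control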;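 further: 100% = tunicamycin at 10 µg/mL and 0% = DMSO alone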
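assay system = CHO CHOP reporter cells | amount = 500 CHO-CHOP cells per well | buffer or medium = F12 with 10% FBS | incubation = 16-18 h cell attachment, then 6 h compound exposure, 37 °C | detection = luminescence read with Steady-Glo | read-out = percent activation relative to tunicamycin control | controls = tunicamycin high control, DMSO low control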
Numbers without * were called inactive.

Screening CC1CCN(C(=O)COC(=O)C23CC4CC(CC(O)(C4)C2)C3)CC1 returned XBP1 UPR activ 0, Mdm2-MdmX inh 5, Beta apoptosis -13 and CHOP UPR activ 4.
For O=C(CSc1cn(Cc2ccccc2)c2ccccc12)N1CCOCC1 the results were XBP1 UPR activ 0, T cruzi inh 3, CSC inhib 8, Mdm2-MdmX inh -80, Beta apoptosis -6 and CHOP UPR activ 3.
For COc1ccc(-n2nc3c(c2NC(=O)C(C)Cl)CSC3)cc1 (centres undefined) the results were XBP1 UPR activ 0, T cruzi inh 1, CSC inhib 18, Mdm2-MdmX inh 14, Beta apoptosis 2 and CHOP UPR activ -2.
For O=C1CC(NS(=O)(=O)c2ccc([N+](=O)[O-])cc2)CN1c1ccc(Cl)cc1 (centres undefined) the results were XBP1 UPR activ 0, T cruzi inh 62*, CSC inhib -8, Mdm2-MdmX inh 15, Beta apoptosis 5 and CHOP UPR activ -1.
Screening COC(=O)c1ccc(N=Cc2c(C(F)(F)F)[nH][nH]c2=O)cc1 returned XBP1 UPR activ -4, T cruzi inh 2, CSC inhib -8, Mdm2-MdmX inh -8, Beta apoptosis -4 and CHOP UPR activ -1.
Screening COc1ccc(C2c3[nH]c4ccccc4c3C[C@H]3C(=O)N(C4CCN(Cc5ccccc5)CC4)CC(=O)N23)c(OC)c1 (some centres undefined) returned XBP1 UPR activ 3, T cruzi inh 25, CSC inhib 8, Mdm2-MdmX inh 21, Beta apoptosis 15 and CHOP UPR activ 0.
Screening Cc1cccn2cc(CCNS(=O)(=O)c3cccc([N+](=O)[O-])c3)nc12 returned XBP1 UPR activ 0, T cruzi inh 1, CSC inhib -22, Mdm2-MdmX inh 6, Beta apoptosis -8 and CHOP UPR activ -1.
CCC(=O)Nc1ccc(C(=O)OCc2ccccc2Cl)cc1 was read as XBP1 UPR activ 0, T cruzi inh 61*, CSC inhib 11, Mdm2-MdmX inh -87, Beta apoptosis 6 and CHOP UPR activ 5.
Screening O=C(NC1CCCC1)C(c1ccncc1)N(Cc1ccco1)C(=O)c1ccc(-c2ccccc2)[nH]1 (centres undefined) returned XBP1 UPR activ 0, T cruzi inh 56*, CSC inhib 18, Mdm2-MdmX inh -8, Beta apoptosis 1 and CHOP UPR activ 4.
CCn1ccnc1CN(C)Cc1cn(-c2ccc(C)cc2)nc1-c1cccc(C)c1 was read as XBP1 UPR activ 0, T cruzi inh 66*, CSC inhib -2, Mdm2-MdmX inh 24, Beta apoptosis -2 and CHOP UPR activ 1.
Screening CN1CCN(c2nc(Nc3cccc(C(F)(F)F)c3)nc(N3CCOCC3)n2)CC1 returned XBP1 UPR activ 5, T cruzi inh 58*, CSC inhib 23, Mdm2-MdmX inh 30, Beta apoptosis 9 and CHOP UPR activ 0.
`C#CCn1cc(/C=N/Nc2nc3ccccc3[nH]2)c2ccccc21` gave XBP1 UPR activ 9, T cruzi inh 37, CSC inhib 92*, Mdm2-MdmX inh 15, Beta apoptosis 55 and CHOP UPR activ 4.
CCOC(=O)c1c(NC(=O)CN2C(=O)NC3(CCCCC3C)C2=O)sc(C)c1CC (centres undefined) was read as XBP1 UPR activ 1, T cruzi inh 66*, CSC inhib -2, Mdm2-MdmX inh 22, Beta apoptosis -3 and CHOP UPR activ 4.
Screening COc1cc(/C=C/c2ccc3cccc([N+](=O)[O-])c3n2)ccc1OCC(=O)O returned XBP1 UPR activ -1, T cruzi inh 2, CSC inhib 7, Mdm2-MdmX inh 21, Beta apoptosis 2 and CHOP UPR activ 0.
For COc1cc(OC)cc(-c2c(C#Cc3ccsc3)c3cc(-c4ccc(CN5CCOCC5)cc4)ccc3n2C)c1 the results were XBP1 UPR activ -4, CSC inhib 15, Mdm2-MdmX inh 7, Beta apoptosis 2 and CHOP UPR activ -1.
Screening CC(C)[C@@H]1CC[C@@H](C)c2c(-c3ccccc3)n[nH]c21 returned XBP1 UPR activ -1, T cruzi inh 42, CSC inhib 101*, Mdm2-MdmX inh -1, Beta apoptosis -1 and CHOP UPR activ -3.
For COc1ccccc1NC(=S)NCc1ccc2c(c1)cc(C)n2C the results were XBP1 UPR activ -3, T cruzi inh 6, CSC inhib -12, Mdm2-MdmX inh 31, Beta apoptosis -11 and CHOP UPR activ -3.
Screening CCN(CC(=O)NCc1ccc(F)cc1)C(=O)c1ccc(Cl)cc1 returned XBP1 UPR activ -9, T cruzi inh -10, CSC inhib -16, Mdm2-MdmX inh 8, Beta apoptosis 2 and CHOP UPR activ 0.
c1ccc(N2CCN(c3nc(NCc4ccco4)c4ccccc4n3)CC2)cc1 was read as XBP1 UPR activ -2, T cruzi inh 55*, CSC inhib 46, Mdm2-MdmX inh 27, Beta apoptosis -2 and CHOP UPR activ -4.
`CCOC(=O)c1c(NC(=O)/C=C/c2ccc3c(c2)OCO3)sc(C)c1CC` gave XBP1 UPR activ -4, T cruzi inh -15, CSC inhib 122*, Mdm2-MdmX inh -7, Beta apoptosis 2 and CHOP UPR activ 1.
`Cc1cc(NC(=O)CSc2nc3cc(Cl)ccc3c(=O)n2CC(C)C)no1` gave XBP1 UPR activ -3, T cruzi inh 0, CSC inhib 2, Mdm2-MdmX inh 1, Beta apoptosis -1 and CHOP UPR activ -2.
For COc1ccc(C2SCC(=O)N2CC23CC4CC(CC(C4)C2)C3)cc1 (centres undefined) the results were XBP1 UPR activ 0, T cruzi inh 61*, CSC inhib -9, Mdm2-MdmX inh 20, Beta apoptosis 4 and CHOP UPR activ 0.
Cc1ccc(NC(=O)N(Cc2ccco2)Cc2cc3cc(C)cc(C)c3nc2Cl)cc1 was read as T cruzi inh 56*.
`Cc1ccc(Cl)cc1NC(=S)N(Cc1cccnc1)Cc1ccccc1Cl` gave XBP1 UPR activ -1, T cruzi inh 72*, CSC inhib 5, Mdm2-MdmX inh 4, Beta apoptosis 4 and CHOP UPR activ 6.
COC(=O)c1ccc2nc(C)cc(Nc3ccccc3C)c2c1 was read as XBP1 UPR activ -1, T cruzi inh 12, CSC inhib -11, Mdm2-MdmX inh 11, Beta apoptosis 6 and CHOP UPR activ 0.
For Cc1ccccc1SCC(=O)Nc1cc(C(F)(F)F)ccc1N1CCOCC1 the results were XBP1 UPR activ 11, T cruzi inh 65*, CSC inhib 26, Mdm2-MdmX inh 27, Beta apoptosis 3 and CHOP UPR activ 7.
